High-throughput results (PubChem)
dFosB activator: activators of delta FosB homodimer, primary screen, biochemical, fluorescence polarization, TAMRA-CDK5 oligo, single point. Protein FosB (Mus musculus), P13346. activation, % at 25 µM. purified delta FosB; percent of positive-control signal above neutral wells. AID 493131, 2011. 340,000 tested, 0.99% active;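 active = mean activation above about 17%, with every replicate also reaching it, limit read from the data, passing the limit was not always enough; inconclusive = only one of the two conditions met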
Target sequence (P13346 whole entry, looked up): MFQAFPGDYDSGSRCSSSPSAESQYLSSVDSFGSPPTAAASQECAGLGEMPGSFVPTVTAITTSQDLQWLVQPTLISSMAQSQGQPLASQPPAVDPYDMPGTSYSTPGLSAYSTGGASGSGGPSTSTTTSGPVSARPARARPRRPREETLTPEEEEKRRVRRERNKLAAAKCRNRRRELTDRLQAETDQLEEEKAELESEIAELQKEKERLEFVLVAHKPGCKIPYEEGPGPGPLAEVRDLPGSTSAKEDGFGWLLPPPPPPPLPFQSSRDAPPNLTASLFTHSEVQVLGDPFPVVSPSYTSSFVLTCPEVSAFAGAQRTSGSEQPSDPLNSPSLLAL
SR-BI DiI inh: inhibitors of SR-BI mediated HDL lipid uptake, primary screen, ldlA[mSR-BI] cells, fluorescence, single point | 320,000 tested, 0.96% active | ldlA[mSR-BI] CHO cells, DiI-HDL uptake fluorescence, 3 h | Scavenger receptor class B member 1 (Mus musculus), Q61009 | inhibition, % at 12.5 µM | AID 488896, 2010;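 active = mean replicate inhibition of at least 70% and a set share of replicates each scoring 70 or more; inconclusive = meets just one of the two criteria; inactive = fails both criteria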;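 note: 0% = median of neutral control wells and 100% = median of positive control wells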
rRNA inh HTS: reduced GFP signal of wild-type E. coli, primary screen, bacterial rRNA inhibitor project, GFP/RFP fluorescence, OD600, single point. 350,000 tested, 1.6% active. E. coli WT GFP vs humanized-ribosome RFP mutants, 24 h; hits give low values; DMSO median 0, no signal -100. GFP signal change (wild-type ribosome), % (no concentration beside the values). AID 720706, 2013;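 active = significant combined selectivity score with lowered wild-type GFP, culture density cut under 30%, mutant RFP and density less affected; inactive = any of these conditions unmet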
SR-BI uptake up: activators of SR-BI mediated DiI-HDL uptake, primary screen, ldlA[mSR-BI] CHO cells, DiI fluorescence. 3 h; 100 = double the neutral-control signal. activation, % at 12.5 µM. 320,000 tested, 0.096% active. AID 504775, 2011;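 active = mean replicate activation of at least 60% and every replicate at or above 60%; inconclusive = mean or all-replicate condition met, but not both; inactive = mean below 60% and not all replicates reaching 60%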;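 note: 0% = median plate neutral-control signal and 100% = twice that signal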
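Material: SR-BI-overexpressing, LDLR-lacking CHO cells; schedule: compound exposure 3 h, 37 °C; reagent: DiI-labelled HDL at 10 µg/mL final; technique: bottom-read fluorescence, 550/595 nm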
XiGFP reactiv: activators of inactive X chromosome reactivation, primary screen, imaging, XiGFP fibroblasts, GFP high-content imaging, set 2; XiGFP mouse fibroblasts, % GFP-positive cells imaging, 3 d; cells co-treated with 5-aza-dC sensitizer; scaled so ellipticine positive control = 100%; AID 743238, 2013; activation, % at 7.58 µM; 360,000 tested, 0.055% active;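 active = mean normalized replicate activation at least 10% and every replicate at or above 10%; inconclusive = only one of the two criteria met; inactive = mean below 10% and not all replicates reach 10%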;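 note: 0% = median of on-plate neutral control wells and 100% = ellipticine 6 µM median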
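Material: SV40-immortalized XiGFP fibroblast cells, line 68-5-11 | Buffer or medium: DMEM containing 5-aza-dC | Dosing: One concentration, pinned | Times: 3 d treatment, 15 min room-temperature fixation | Controls: Ellipticine 6 µM positive control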
PvdQ acylase: P. aeruginosa PvdQ acylase inhibitors, primary screen, biochemical, fluorescence, plate reader and imaging, single point; PvdQ acylase [Pseudomonas aeruginosa LESB58]; purified PvdQ acylase; 340,000 tested, 0.063% active; inhibition, % at 10 µM; in the data active = inhibition above about 30%, passing the limit was not always enough; inconclusive = no clear call, values can overlap the other calls;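 note: 0% = vehicle neutral wells and 100% = reference inhibitor wells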
AID977621: growth inhibition of wild-type GFP E. coli, dose response, H69 mutant RFP, cherry-pick; AID 977621, 2014; 1,900 tested, under 10 active; E. coli wild-type GFP strain growth, fluorescence, 24 h; activity change, negative = inhibition at 50 µM; shares compounds with rRNA inh HTS;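 active = Wild-type ribosome reporter drop at least double the humanized mutant ribosome reporter drop, growth loss under a set limit; inconclusive = no clear call, values can overlap the other calls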;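 note: wild-type GFP and H69 mutant RFP strains grown together 50/50 in each well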
AID977628: E. coli growth inhibition, wild-type GFP versus h24 humanized RFP strain, dose response, h24 mutant RFP vs wild-type GFP, cherry-pick | shares compounds with rRNA inh HTS | E. coli WT GFP strain growth, fluorescence, 24 h | activity change, negative = inhibition at 50 µM | 1,900 tested, under 10 active | AID 977628, 2014;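 active = compound lowering the normal-ribosome reporter at least twice as much as the humanized-ribosome reporter, growth loss under a set limit; inconclusive = no clear call, values can overlap the other calls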;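 note: wild-type GFP and h24 humanized RFP strains co-cultured 1 to 1 per well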
Numbers without * were called inactive; ? = inconclusive; / = not tested or not shown. Shown are actives, neighbours in structure and some others; about 2.6% of the full set was active somewhere.

SMILES	dFosB activator	SR-BI DiI inh	rRNA inh HTS	SR-BI uptake up	XiGFP reactiv	PvdQ acylase	AID977621	AID977628
COC(=O)C[C@H]1C[C@@H]2c3cc(NC(=O)Nc4ccc(C(F)(F)F)cc4)ccc3O[C@@H]2[C@H](CO)O1	/	/	-25*	/	0	/	/	?
CSc1ccc(CN(C)C(=O)C(c2ccccc2)c2ccccc2)cc1	-10	-10	-21*	10	0	0	-11	?
OC(COc1ccc(Cl)cc1)CN1CCN(c2ccccn2)CC1 (stereo not given)	-3	/	-22*	/	0	-10	/	-6.8
C=CCNC(=O)c1cc(-c2ccc3c(c2)OCO3)on1	8	-6	10	6	0	-16	/	/
CSc1ccccc1NC(=O)Nc1cccc(Cl)c1C	6	31	9	-31	0	12	/	/
CN(CC(=O)Nc1ccc(S(=O)(=O)N2CCCC2)cc1)CC(=O)Nc1ccc(F)c(F)c1F	-5	43	-33*	-43	0	-8	-22	?
Cc1cc(Br)c2nc(-c3ccc(Cl)cc3)c(Cc3cccc(Cl)c3)n2c1	/	/	-19*	/	0	/	?	?
Cc1ccc(-c2n[nH]c(=O)c3ccccc23)cc1S(N)(=O)=O	-11	-2	10	2	0	-12	/	/
C[C@@H]1CN([C@H](C)CO)C(=O)Cc2cc(NC(=O)CCC(F)(F)F)ccc2O[C@@H]1CN(C)C(=O)Nc1ccc(F)cc1	/	/	3	/	-1	/	/	/
Cc1cc(NC(=O)CSCC(=O)N(c2ccc(F)cc2)C(C(=O)NC2CCCCC2)c2ccc(O)c(O)c2)no1 (stereo not given)	-4	-27	/	27	0	16	/	/
COc1ccc(C2CC(c3ccc(Br)cc3)=NN2C(=O)CN2CCCC2)cc1 (stereo not given)	8	5	-19*	-5	0	-13	-3.5	?
CCOc1ccc(C(C)=O)cc1CN1C(=O)NC2(CCCCCCC2)C1=O	-4	16	-40*	-16	0	-6	-0.93	-17
O=C(c1cccc(Cl)c1)N1CCN(C(=O)c2ccccc2F)CC1	3	-9	/	9	/	-11	/	/
CN(C)C(=O)C1C2NC(=S)N(c3cccc(Cl)c3)C1(C)Oc1ccc(Cl)cc12 (stereo not given)	-9	1	-22*	-1	1	-1	-2.2	/
CCC(=O)N1CC2(C1)[C@H](c1ccc(-c3ccc(C#N)cc3)cc1)[C@H](CO)N2C(C)=O	/	/	-1	/	0	/	/	/
Cc1ccc(-c2cc(C(F)F)nc(NCc3cccs3)n2)cc1	0	-6	/	6	0	-11	/	/
Cc1cc(C(=O)N/N=C/c2cccs2)n[nH]1	-7	5	9	-5	0	-9	/	/
CC(C)NC(=O)N(C)C[C@H]1OCCCC[C@@H](C)Oc2ccc(NC(=O)c3ccccc3)cc2C(=O)N([C@@H](C)CO)C[C@H]1C	/	/	-20*	/	-1	/	-0.74	?
COc1cc(/C=N/NS(=O)(=O)c2ccc(C)c([N+](=O)[O-])c2)cc([N+](=O)[O-])c1O	3	-2	-16	2	0	5	/	/
CC(OC(=O)Cc1ccc(F)cc1)C(=O)NCc1ccc2c(c1)OCO2 (stereo not given)	-2	-37	-4	37	0	-14	/	/
COc1ccc(-n2ccnc2SCC(=O)NCc2ccccc2)c(OC)c1	-11	13	-25*	-13	0	-11	5.4	/
Brc1cc2c(cc1Br)OCCOCCOCCO2	-2	3	-24*	-3	0	-18	?	/
Cc1cc(C)n(-c2ccc(NC(=O)C3CCCCN3C(=O)c3ccoc3)cc2)n1 (stereo not given)	-7	13	1	-13	0	-19	/	/
O=C(CN1CCCCC1)n1c2ccccc2c2ccccc21	12	15	-24*	-15	0	0	-3	-0.41
CCC(C(=O)Nc1ccsc1C(=O)OC)c1ccccc1 (stereo not given)	-2	-7	-29*	7	0	-6	-12	-5.7
SMILES	dFosB activator	SR-BI DiI inh	rRNA inh HTS	SR-BI uptake up	XiGFP reactiv	PvdQ acylase	AID977621	AID977628
Cc1noc(C)c1S(=O)(=O)N(C)C[C@@H]1Oc2ccc(NC(=O)CCC(F)(F)F)cc2CC(=O)N([C@@H](C)CO)C[C@@H]1C	/	/	5	/	0	/	/	/
O=C(CN1C(=O)NC2(CCCC2)C1=O)Nc1nc(-c2ccc(F)cc2)cs1	0	44	/	-44	/	-6	/	/
CC(=O)N(CC(C)C)C[C@@H]1N[C@H](CO)[C@H]1c1ccc(-c2cncnc2)cc1	/	/	1	/	0	/	/	/
O=C(N[C@@H]1CC[C@@H](CCNC(=O)C2CC2)O[C@H]1CO)c1ccccn1	/	/	0	/	0	/	/	/
C[C@H](CO)N1C[C@H](C)[C@@H](CN(C)S(C)(=O)=O)Oc2ccc(NC(=O)Nc3ccccc3)cc2CC1=O	/	/	-2	/	0	/	/	/
Cc1noc(C)c1NC(=O)Nc1ccc2c(c1)C(=O)N([C@@H](C)CO)C[C@H](C)[C@@H](CN(C)C(=O)Nc1ccc3c(c1)OCO3)OCCCC[C@H](C)O2	/	/	3	/	0	/	-3.9	12
O=C(Nc1nc(-c2ccc3ccccc3c2)cs1)C1CCN(S(=O)(=O)c2cccs2)CC1	16	24	-15*	-24	0	-1	-3.7	-1.9
Cc1cccc(-n2cnc3cc([N+](=O)[O-])ccc32)c1	1	18	-16*	-18	0	-7	-15	-15
O=C(Nc1ccccc1Cl)N1C[C@H]2[C@@H](c3ccccc31)[C@@H](CO)N2Cc1ccccc1	/	/	-38*	/	0	/	/	?
CC(C)(C)c1nnc2sc(SCC(=O)c3ccc4c(c3)OCCO4)nn2c1=O	-12	-19	-2	19	0	12	/	/
COc1cc2ccccc2cc1C(=O)N/N=C/c1cccnc1	-24	9	-3	-9	0	-15	/	/
Clc1cccc(Nc2nc(-c3ccncc3)nc3ccccc23)c1	-8	33	1	-33	0	18	/	/
COc1ccc(NC(=O)CSc2n[nH]c(-c3ccncc3)n2)c([N+](=O)[O-])c1	-7	-26	-18*	26	0	-6	?	-4.8
